Results taken from ChEMBL document CHEMBL4513216, “Probing the Open Global Health Chemical Diversity Library for Multistage-Active Starting Points for Next-Generation Antimalarials” (ACS Infect Dis, 2020).

Test: Toxicity liver stage against HepG2, at 10uM
Format: cell-based
Parameters: test concentration 10 uM, cell line HepG2-A16-CD81EGFP
Settings: human, HepG2-A16-CD81EGFP cells; read-out: INHIBITION
Summary of the method: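 Uninfected HepG2-A16-CD81EGFP cells, 3 × 10^3 per well, 1536-well, plated on prespotted compound at 10 μM final, parasite-free screening media added to match infected plates; puromycin 10 μM positive, DMSO 0.5% negative; run in parallel with 48 h PbLuc assay at 37 °C, 5% CO2; viability by CellTiter-Glo luminescence, normalized to controls.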

SMILES | cytotoxicity at 10 µM
Cc1c(CN2CCCCC2)c(O)n(CCO)c(=O)c1C#N | -1.64%
N#CCc1ccc(NC(=O)Cn2cc(I)cn2)cc1 | 8.44%
Cc1ccc(CNC(=O)CCC(=O)NCCC(C)C)o1 | -9.74%
Cc1nc(N2CCCC2)ncc1-c1cc(O)nc(N2CCCCC2)n1 | 10.7%
CCC1=NC(SCC(=O)c2ccc(OC)cc2)c2cc(CC)sc2N1 (stereo not given) | 9.4%
Cc1nn(C)c2cnn(CC(=O)NCc3ccc4c(c3)OCO4)c12 | 4.45%
COc1cccc(CC(=O)NCc2cnc(C)nc2C2CCCN2C)c1 (stereo not given) | -7.47%
O=C(c1cccnc1)N1CCCC1c1nc(O)cc(-c2ccccn2)n1 (stereo not given) | -5.91%
COCCC(=O)N1CCCC1c1csc(Nc2ncccn2)n1 (stereo not given) | -4.33%
Cc1nccn1-c1cncc(C2CCCN2Cc2ccccc2)n1 (stereo not given) | -8.52%
O=C(c1ccccc1Cl)N1CC[C@H](O)[C@@H](N2CCOCC2)CC1 | -4.91%
CN(c1ncc(S(N)(=O)=O)s1)C1CCc2ccccc21 (stereo not given) | -1.62%
CCN(C)CC1CCN(S(=O)(=O)c2cc(C)c(F)cc2Cl)C1 (stereo not given) | -8.38%
CCS(=O)(=O)N1CCC(Nc2c(F)cc(C#N)cc2F)CC1 | 8.13%
CC(NC1(CNC(=O)OC(C)(C)C)CCOCC1)c1ccccc1 (stereo not given) | 3.63%
Cc1nn(C)c2ncc(S(=O)(=O)N3CCCC(C(N)=O)C3)cc12 (stereo not given) | 3.45%
CCc1cc(CNC(=O)NCC(c2ccco2)N2CCCC2)[nH]n1 (stereo not given) | 0.238%
CCC1CN(CC(=O)NCc2ccco2)CCO1 (stereo not given) | -7.66%
CN(CC(=O)N1CCCC1c1noc(C2CC2)n1)C1CC1 (stereo not given) | 9.62%
Cc1cc(F)c2c(c1)CCCN2Cc1nc2c(cnn2C)c(=O)[nH]1 | 1.89%
COc1ccc(-c2cn([C@H](CO)CC(C)C)nn2)cn1 | -2.03%
O=C(NC1CCNC1)C1(N2CCCCC2)Cc2ccccc2C1 (stereo not given) | -5.76%
COc1ccc(C2CC(=O)NCc3nc4ccccn4c32)cn1 (stereo not given) | -3.95%

SMILES | cytotoxicity at 10 µM
CCN(Cc1nc(COC)no1)C(=O)CCn1c(C)cc2ccccc21 | -0.0679%
CCn1c(C2CCCN(S(=O)(=O)C3CC3)C2)nn(CCN(C)C)c1=O (stereo not given) | 0.522%
O=C1CC[C@@H](CN(Cc2ccncc2)Cc2nc(CC3CC3)no2)N1 | 3.86%
CC(C)Oc1cc(N2C[C@H](C3CC3)[C@@H](N)C2)nc(N)n1 | -4.75%
O=C(CCc1cn[nH]c1)N1C[C@@H](CN2CCCCCC2)[C@@H](CO)C1 | 2.62%
COc1ccc(C2CC(=O)NCc3nc(N(C)C)sc32)c(O)c1 (stereo not given) | 3.3%
CSc1ncc(CNC(C)c2cnn(-c3ccccc3)c2C)cn1 (stereo not given) | -3.63%
COc1cccc(-c2n[nH]c3c2CN(C(=O)c2cc(C)n(C)n2)CC3)c1 | -0.159%
O=C(c1ccon1)N1CCc2ncnc(NCc3cccnc3)c2CC1 | -1.9%
CC(c1ccccn1)N(C)Cc1ccc(CCC(C)(C)O)cc1 (stereo not given) | 1.82%
NCC1CCN(c2nc(C3CCCC3)nc3c2CCNCC3)C1 (stereo not given) | 16.1%
CN1CCCCC1CCC(=O)NCCSc1cnn[nH]1 (stereo not given) | 0.00194%
Cc1cc(N2CCC(c3ncc[nH]3)CC2)nc(N)n1 | -7.54%
FC(F)(F)COc1cccc(-c2nc3c([nH]2)CCNC3)c1 | 4.5%
Cc1cccc(N2CCC(N3CCCC4(CN(C)C(=O)O4)C3)CC2)c1C (stereo not given) | -12.8%
COc1ccc(C(=O)N2C[C@@H](CN3CCCCC3)[C@@H](CO)C2)cc1Cl | -0.703%
CCCC1(CO)CCCN(C(=O)CNC(C)=O)C1 (stereo not given) | 3.43%
CCc1c(O)n(C(C)CC)c(SCC(=O)c2ccccc2)nc1=O (stereo not given) | -2.11%
O=C(CN1CCOC(CNc2cccnn2)C1)NCc1cccs1 (stereo not given) | -14%
Cc1nn(C)cc1S(=O)(=O)NCC(c1ccccc1)N1CCCCCC1 (stereo not given) | -13.6%
O=C(c1cccc(F)c1)N1CCCC1c1ncc2c(n1)CCNC2 (stereo not given) | -12.2%
Cc1ccc(CN2CCOC3(CCN(CC4CCOC4)CC3)C2)cc1 (stereo not given) | -117%
